Assay results from different studies.
Protocols differ between the studies behind these lines.
Effect on: parasite growth

With `C=C1CC[C@@H]2[C@](C)(CCC[C@@]2(C)C(=O)O)[C@H]1CCc1ccoc1` the IC50 was 35 µg/mL (Leishmania amazonensis; 72 h; promastigote).
The IC50 of `COc1ccc(Sc2ccc(OC)c(OC)c2OC)cc1` is reported as 28 µM (Leishmania braziliensis; MTT; 24 h; promastigote).
With `CCCCCCCCc1nc2ncccn2c1NC(C)(C)CC(C)(C)C` the IC50 was 40.6 µM (Leishmania amazonensis; MTT; 72 h; promastigote).
With `Oc1ccc(/C=C/c2cc(O)cc(O)c2)cc1` the IC50 was 14 µM (Leishmania amazonensis; imaging; 48 h; intracellular, amastigote).
The IC50 of `COc1ccc(S(=O)(=O)c2ccc(OC)c(OC)c2OC)cc1` is reported as 32 µM (Leishmania braziliensis; MTT; 24 h; promastigote).
The IC50 of `COc1cc(O)c(CC=C(C)C)c(O)c1C(=O)/C=C/c1ccc(O)cc1` is reported as 47.2 µM (Leishmania amazonensis; MTT; 72 h; promastigote).
`CC(C)(C)CC(C)(C)Nc1c(-c2cccc([N+](=O)[O-])c2)nc2ncccn12` has an IC50 of greater than 100 µM (Leishmania amazonensis; MTT; 72 h; promastigote).
`C=C1CC[C@@H]2C(C)(C)CCC[C@@]2(C)[C@@H]1CC/C(C)=C/C(=O)OC` has an IC50 of 6 µg/mL (Leishmania amazonensis; 72 h; promastigote).
`COc1ccc([S+]([O-])c2ccc(C)cc2)c(OC)c1OC` (stereo not drawn) has an IC50 of 67.2 µM (Leishmania braziliensis; MTT; 24 h; promastigote).
`C=C1CC[C@@H]2[C@](C)(CCC[C@@]2(C)C(=O)O)[C@H]1CC[C@H](C)CC(=O)O` gave an IC50 of 70 µg/mL (Leishmania amazonensis; 72 h; promastigote).
For `COc1ccc(Sc2ccccc2)c(OC)c1OC`, the IC50 was 14 µM (Leishmania braziliensis; MTT; promastigote).
With `CC(C)(C)CC(C)(C)Nc1c(-c2cccs2)nc2ncccn12` the IC50 was greater than 100 µM (Leishmania amazonensis; MTT; 72 h; promastigote).
